Legend:
HeLa S3 = assay: Antiproliferative activity against human HeLaS3 cells by MTT assay; format: functional, cell-based
How it was run: (§1)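 Antiproliferative MTT (microculture tetrazolium) assay run by a previously reported protocol, giving IC50 values. Cell lines came from ATCC: HeLaS3 cervix adenocarcinoma (CCL-2.2), A549 lung carcinoma (CCL-185), HT-29 colorectal adenocarcinoma (HTB-38), and nontumorigenic normal African green monkey kidney Vero (CCL-81).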

HT-29 = assay: Antiproliferative activity against human HT-29 cells by MTT assay; format: functional, cell-based; how it was run: as §1
A549 = assay: Antiproliferative activity against human A549 cells by MTT assay; format: functional, cell-based; how it was run: as §1
Vero = assay: Antiproliferative activity against African green monkey Vero cells by MTT assay; format: cell-based; details: Chlorocebus sabaeus; how it was run: as §1

Row | SMILES | IC50 (HeLa S3) [nM] | IC50 (HT-29) [nM] | IC50 (A549) [nM] | IC50 (Vero) [nM]
1 | CO[C@H]1[C@@H](O)[C@H](O[C@H]2CC[C@@]3(C)[C@H](CC[C@@H]4[C@@H]3CC[C@]3(C)[C@@H](C5=CC(=O)OC5)[C@@H](OC(C)=O)C[C@]43O)C2)O[C@@H](C)[C@@H]1O[C@@H]1O[C@H](CO)[C@@H](O)[C@H](O)[C@H]1O | 200 | 200 | 100 | 700
2 | COc1cccc2c1C(=O)c1c(O)c3c(c(O)c1C2=O)C[C@@](O)(C(=O)CO)C[C@@H]3O[C@H]1C[C@H](N)[C@H](O)[C@H](C)O1 [DOXORUBICIN] | < 100 | 400 | 5000 | 6600
3 | CO[C@@H]1[C@@H](O[C@@H]2O[C@H](CO)[C@@H](O)[C@H](O)[C@H]2O)[C@H](C)O[C@@H](O[C@H]2CC[C@@]3(C)[C@H](CC[C@@H]4[C@@H]3CC[C@]3(C)C(C5=CC(=O)OC5)=CC[C@]43O)C2)[C@@H]1OC(C)=O | > 10000 | > 10000 | > 10000 | > 10000
4 | CO[C@@H]1[C@@H](O[C@@H]2O[C@H](CO[C@@H]3O[C@H](CO)[C@@H](O)[C@H](O)[C@H]3O)[C@@H](O)[C@H](O)[C@H]2O)[C@H](C)O[C@@H](O[C@H]2CC[C@@]3(C)[C@H](CC[C@@H]4[C@@H]3CC[C@]3(C)[C@@H](C5=CC(=O)OC5)[C@@H](OC(C)=O)C[C@]43O)C2)[C@@H]1OC(C)=O | 1600 | 5000 | 2100 | > 10000
5 | CO[C@@H]1[C@@H](O)[C@H](C)O[C@@H](O[C@H]2CC[C@@]3(C)[C@H](CC[C@@H]4[C@@H]3CC[C@]3(C)[C@@H](C5=CC(=O)OC5)[C@@H](OC(C)=O)C[C@]43O)C2)[C@@H]1OC(C)=O | 40 | 100 | 500 | 200
6 | CO[C@@H]1[C@@H](O)[C@H](O[C@H]2CC[C@@]3(C)[C@H](CC[C@@H]4[C@@H]3CC[C@]3(C)C(C5=CC(=O)OC5)=CC[C@]43O)C2)O[C@@H](C)[C@@H]1O[C@@H]1O[C@H](CO)[C@@H](O)[C@H](O)[C@H]1O | 700 | 1900 | 1600 | 6200
7 | CO[C@H]1[C@@H](O)[C@H](C)O[C@@H](O[C@H]2CC[C@@]3(C)[C@H](CC[C@@H]4[C@@H]3CC[C@]3(C)[C@@H](C5=CC(=O)OC5)[C@@H](OC(C)=O)C[C@]43O)C2)[C@@H]1OC(C)=O | 100 | 100 | 30 | 300
8 | CO[C@H]1[C@@H](O)[C@H](O[C@H]2CC[C@@]3(C)[C@H](CC[C@@H]4[C@@H]3CC[C@]3(C)[C@@H](C5=CC(=O)OC5)[C@@H](OC(C)=O)C[C@]43O)C2)O[C@@H](C)[C@@H]1O[C@@H]1O[C@H](CO[C@@H]2O[C@H](CO)[C@@H](O)[C@H](O)[C@H]2O)[C@@H](O)[C@H](O)[C@H]1O | 400 | 1400 | 600 | 4800
9 | CO[C@@H]1[C@@H](O)[C@H](O[C@H]2CC[C@@]3(C)[C@H](CC[C@@H]4[C@@H]3CC[C@]3(C)[C@@H](C5=CC(=O)OC5)[C@@H](OC(C)=O)C[C@]43O)C2)O[C@@H](C)[C@@H]1O[C@@H]1O[C@H](CO[C@@H]2O[C@H](CO)[C@@H](O)[C@H](O)[C@H]2O)[C@@H](O)[C@H](O)[C@H]1O | 500 | 1600 | 1200 | 6900
10 | CO[C@@H]1[C@@H](O[C@@H]2O[C@H](CO)[C@@H](O)[C@H](O)[C@H]2O)[C@H](C)O[C@@H](O[C@H]2CC[C@@]3(C)[C@H](CC[C@@H]4[C@@H]3CC[C@]3(C)[C@@H](C5=CC(=O)OC5)[C@@H](OC(C)=O)C[C@]43O)C2)[C@@H]1OC(C)=O | 1400 | 1900 | 1500 | 5800
11 | CO[C@H]1[C@@H](O[C@@H]2O[C@H](CO)[C@@H](O)[C@H](O)[C@H]2O)[C@H](C)O[C@@H](O[C@H]2CC[C@@]3(C)[C@H](CC[C@@H]4[C@@H]3CC[C@]3(C)[C@@H](C5=CC(=O)OC5)[C@@H](OC(C)=O)C[C@]43O)C2)[C@@H]1OC(C)=O | 400 | 600 | 600 | 2200
12 | CO[C@@H]1[C@@H](O)[C@H](O[C@H]2CC[C@@]3(C)[C@H](CC[C@@H]4[C@@H]3CC[C@]3(C)[C@@H](C5=CC(=O)OC5)[C@@H](O)C[C@]43O)C2)O[C@@H](C)[C@@H]1O[C@@H]1O[C@H](CO)[C@@H](O)[C@H](O)[C@H]1O | 6800 | 6400 | 3800 | > 10000
13 | COc1cc([C@@H]2c3cc4c(cc3[C@@H](O[C@@H]3O[C@@H]5CO[C@@H](C)O[C@H]5[C@H](O)[C@H]3O)[C@H]3COC(=O)[C@H]23)OCO4)cc(OC)c1O [ETOPOSIDE] | 500 | 7600 | > 10000 | > 10000
14 | CO[C@H]1[C@@H](O)[C@H](O[C@H]2CC[C@@]3(C)[C@H](CC[C@@H]4[C@@H]3CC[C@]3(C)C(C5=CC(=O)OC5)=CC[C@]43O)C2)O[C@@H](C)[C@@H]1O[C@@H]1O[C@H](CO)[C@@H](O)[C@H](O)[C@H]1O | 700 | 800 | 300 | 2500
15 | CO[C@@H]1[C@@H](O)[C@H](O[C@H]2CC[C@@]3(C)[C@H](CC[C@@H]4[C@@H]3CC[C@]3(C)[C@@H](C5=CC(=O)OC5)[C@@H](OC(C)=O)C[C@]43O)C2)O[C@@H](C)[C@@H]1O[C@@H]1O[C@H](CO)[C@@H](O)[C@H](O)[C@H]1O | 100 | 200 | 100 | 600

From ChEMBL document CHEMBL4130533, “Cytotoxic Cardiac Glycoside Constituents of Vallaris glabra Leaves” (J Nat Prod, 2017)
